Source: ChEMBL document CHEMBL1268997, “Synthesis and biological evaluation of 3-substituted-benzofuran-2-carboxylic esters as a novel class of ischemic cell death inhibitors” (Bioorg Med Chem Lett, 2010)
pEC50: −log10 of the molar value.

How the values were obtained:
H9c2 [1] = assay: Cytoprotective activity against OGD-induced ischemic cell death in rat H9c2 cells assessed as cell death at 10 uM for 30 mins by DAPI analysis; format: functional
How it was run: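 H9c2 rat heart cells grown in DMEM with 10% FBS and penicillin/streptomycin at 37 °C in 5% CO2. Compound added 30 min before and during oxygen-glucose deprivation. Cells fixed with 0.5% Triton X-100 in PBS for 15 min, then DAPI-stained. Nuclei counted by fluorescence microscopy in three random fields of at least 300 cells to give % dead cells. Mean ± SEM.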

H9c2 [2] = assay: Cytoprotective activity against OGD-induced ischemic cell death in rat H9c2 cells assessed as cell death at 10 uM for 30 mins by LDH release assay; format: functional
How it was run: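 H9c2 rat heart cells grown in DMEM with 10% FBS and penicillin/streptomycin at 37 °C in 5% CO2. Pretreated with compound for 30 min, then kept on compound during oxygen-glucose deprivation. Cell death read as LDH released, expressed as a percentage of LDH released by full lysis with 0.1% Triton X-100. Mean ± SEM; Student's t-test.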

[3] = Cytoprotective activity against OGD-induced ischemic cell death in Sprague-Dawley rat primary cardiac myocytes assessed as inhibition of cell death treated for 6 hrs by counting DAPI-stained nuclei; settings: Cardiac muscle cell

Compound | Activity (H9c2 [1]) [%] | Activity (H9c2 [2]) [%] | pEC50 [3]
COC(=O)c1oc2ccccc2c1NC(=O)CSc1ccccc1Br | 13.63 | 41.01 | 
COC(=O)c1oc2ccccc2c1NC(=O)CSc1ccc(OC)cc1 | 9.73 | 40.34 | 6.12
COC(=O)c1oc2ccccc2c1NC(=O)CSc1ccc(C)cc1 | 21.57 | 56.39 | 
COC(=O)c1oc2ccccc2c1NC(=O)CSc1ccc([N+](=O)[O-])cc1 | 6.18 | 30.21 | 6.27
COC(=O)c1oc2ccccc2c1NC(=O)CSc1ccc(N)cc1 | 16.54 | 40.15 | 
COC(=O)c1oc2ccccc2c1NC(=O)COc1ccc(Br)cc1 | 13.17 | 36.17 | 5.93
COC(=O)c1oc2ccccc2c1NC(=O)CNc1ccc(Br)cc1 | 22.37 | 60.32 | 
COC(=O)c1oc2ccccc2c1NC(=O)CNc1ccccc1 | 21.04 | 62.76 | 
COC(=O)c1oc2ccccc2c1NC(=O)CCc1ccccc1 | 15.94 | 38.72 | 
COC(=O)c1oc2cccc(Cl)c2c1NC(=O)CSc1ccc(Br)cc1 | 8.94 | 35.48 | 6.20
COC(=O)c1oc2cccc(Cl)c2c1NC(=O)CCSc1ccccn1 | 7.02 | 29.46 | 6.25
COC(=O)c1oc2ccccc2c1NC(=O)CCSc1ccccn1 | 11.55 | 36.07 | 6.03
COC(=O)c1sc2ccccc2c1NC(=O)CSc1ccc(Br)cc1 | 13.92 | 41.31 | 
COC(OC)[C@@]1(C)Oc2ccc(N)cc2[C@@H](N/C(=N/Cc2ccccc2)NC#N)[C@@H]1O | 15.54 | 43.33 | 5.96
COC(=O)c1oc2ccccc2c1NC(=O)CSc1ccc(Br)cc1 | 10.59 | 32.39 | 6.11
COC(=O)c1oc2ccccc2c1NC(=O)CSc1ccccc1 | 15.97 | 40.93 | 
COC(=O)c1oc2ccccc2c1NC(=O)CSc1cccc(Br)c1 | 16.85 | 39.51 | 
